In ChEMBL document CHEMBL1124900, “Synthesis of substituted 7,12-dihydropyrido[3,2-b:5,4-b']diindoles: rigid planar benzodiazepine receptor ligands with inverse agonist/antagonist properties” (J Med Chem, 1990):

Key:
[1] = Partition coefficient (logP); type: physicochemical; conditions: octanol/water
In short: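 Crude octanol/water log P calculated from tabulated fragmentation constants; for one hydroxy analogue also determined experimentally.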

[2] = tested on: Mus musculus; experiment: Convulsant effects in mice treated with PTZ (40 mg/kg) dose; type: functional
[3] = target: GABA-A receptor; anion channel; experiment: In vitro inhibition of [3H]flunitrazepam binding to rat GABA-A Benzodiazepine receptor; type: protein-complex assay
[4] = target: GABA-A receptor; anion channel; experiment: In vitro potency measured against [3H]diazepam at the benzodiazepine receptor in rat
In short: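 Male Sprague-Dawley rats (175-250 g); cerebral cortex homogenized in 50 mM Tris-HCl pH 7.4 and washed by repeated centrifugation at 2000g. Membranes incubated with 2 nM [3H]diazepam for 60-90 min at 0-4 °C, then filtered. Nonspecific binding defined with 10 µM flunitrazepam. Six or more concentrations; IC50 from Hill plots; mean of at least three determinations.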

[5] = tested on: Mus musculus; experiment: Antagonism of Diazepam (2.5 mg/kg) anticonvulsant effects in mice treated with PTZ (80 mg/kg); type: functional
In short: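 Male NIH mice in groups of 10 received graded ip doses in Emulphor/saline 1:9, or vehicle. Diazepam 2.5 mg/kg ip followed 15 min later, then PTZ 80 mg/kg 15 min after that. ED50 is the dose antagonizing diazepam's protection against tonic/clonic convulsions in 50% of mice. Highest dose tested was 30 or 40 mg/kg.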

Structure (SMILES) | IC50 [4] [nM] | other results
c1ccc2c(c1)[nH]c1c2ncc2[nH]c3ccccc3c21 |  | logP [1]: 3.87
CC(C)(C)C(=O)Oc1ccc2c(c1)[nH]c1c3c4ccccc4nc-3c[nH]c12 |  | ED50 [2]: 17.5 mg/kg; IC50 [3]: 200 nM
Fc1ccc2[nH]c3c4c5ccccc5nc-4c[nH]c3c2c1 | 6 | logP [1]: 4.01; ED50 [2]: > 30 mg/kg
O=S(=O)(O)c1ccc2[nH]c3c(ncc4[nH]c5ccc(S(=O)(=O)O)cc5c43)c2c1 | 5000 | 
Brc1ccc2[nH]c3c(ncc4[nH]c5ccc(Br)cc5c43)c2c1 | > 320 | 
c1ccc(COc2cccc3[nH]c4c5c6ccccc6nc-5c[nH]c4c23)cc1 | > 4000 | 
Oc1cccc2[nH]c3c4c5ccccc5nc-4c[nH]c3c12 | 578 | 
Nc1ccc2[nH]c3c[nH]c4c5cc(Cl)ccc5nc-4c3c2c1 | > 350 | 
Brc1ccc2c(c1)[nH]c1c3c4ccccc4nc-3c[nH]c12 | 19 | ED50 [5]: > 40 mg/kg; logP [1]: 4.73; ED50 [2]: > 40 mg/kg
Clc1ccc2c(c1)[nH]c1c2ncc2[nH]c3ccccc3c21 |  | logP [1]: 4.58; ED50 [2]: > 30 mg/kg
Brc1ccc2[nH]c3cnc4c5ccccc5[nH]c4c3c2c1 | 6 | 
c1ccc(COc2ccc3c(c2)[nH]c2c3ncc3[nH]c4ccccc4c32)cc1 | > 4000 | 
COc1ccc2c(c1)[nH]c1c3c4ccccc4nc-3c[nH]c12.Cl | 8 | ED50 [5]: 3.9 mg/kg; logP [1]: 4.04; ED50 [2]: 7 mg/kg
Cn1c2ccccc2c2c3nc4ccccc4c-3[nH]cc21 | 1140 | 
Cc1cccc2c1[nH]c1c3c4ccccc4nc-3c[nH]c12 | 83 | 
Cc1ccc2[nH]c3c4c5ccccc5nc-4c[nH]c3c2c1 | 224 | 
Cc1cccc2[nH]c3c4c5ccccc5nc-4c[nH]c3c12 | > 5000 | 

Structure (SMILES) | IC50 [4] [nM] | other results
Brc1ccc2[nH]c3c4c5ccccc5nc-4c[nH]c3c2c1 | 750 | 
Cn1c2ccccc2c2[nH]cc3nc4ccccc4c-3c21 | 157 | 
Brc1cccc2c1[nH]c1c3c4ccccc4nc-3c[nH]c12 | 28 | 
CCc1nc2c3ccccc3[nH]c2c2c1[nH]c1ccccc12 | 250 | 
Cc1ccc2c(c1)[nH]c1c3c4ccccc4nc-3c[nH]c12 | 8 | ED50 [5]: > 40 mg/kg; logP [1]: 4.53; ED50 [2]: > 40 mg/kg
COc1cccc2[nH]c3c4c5ccccc5nc-4c[nH]c3c12 | 250 | 
Clc1ccc2[nH]c3c[nH]c4c5cccc(Cl)c5nc-4c3c2c1 | 310 | 
Oc1ccc2c(c1)[nH]c1c3c4ccccc4nc-3c[nH]c12 | 6 | ED50 [5]: > 40 mg/kg; logP [1]: 0.95; ED50 [2]: > 40 mg/kg
Nc1ccc2[nH]c3c[nH]c4c5ccccc5nc-4c3c2c1 | 44 | 
O=[N+]([O-])c1ccc2[nH]c3c[nH]c4c5cc(Cl)ccc5nc-4c3c2c1 | 1190 | 
O=[N+]([O-])c1ccc2[nH]c3c[nH]c4c5ccccc5nc-4c3c2c1 | 4 | 
O=[N+]([O-])c1ccc2[nH]c3c[nH]c4c5ccc(Cl)cc5nc-4c3c2c1 | 126 | 
Fc1ccc2c(c1)[nH]c1c3c4ccccc4nc-3c[nH]c12 |  | ED50 [5]: > 30 mg/kg; logP [1]: 4.01; ED50 [2]: > 30 mg/kg
Oc1ccc2[nH]c3c4c5ccccc5nc-4c[nH]c3c2c1 | 114 | ED50 [5]: > 40 mg/kg; ED50 [2]: > 40 mg/kg
Nc1ccc2[nH]c3c[nH]c4c5ccc(Cl)cc5nc-4c3c2c1 | 98 | 
c1ccc(COc2ccc3[nH]c4c5c6ccccc6nc-5c[nH]c4c3c2)cc1 | 1600 | 
